Data taken from ChEMBL document CHEMBL4152354, “A reusable magnetic nickel nanoparticle based catalyst for the aqueous synthesis of diverse heterocycles and their evaluation as potential anti-bacterial agent” (2018).
In brackets after ≈: the same amount, converted by molar mass.

Experiments:
Assay type in all cases: functional
Salmonella enterica = test: Antibacterial activity against Salmonella enterica MTCC 735 assessed as zone of inhibition at 100 uL after 24 hrs by agar well-diffusion method
Escherichia coli = test: Antibacterial activity against Escherichia coli MTCC 730 assessed as zone of inhibition at 100 uL after 24 hrs by agar well-diffusion method
Method in brief: (§1)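 Mueller-Hinton agar plates swabbed with a bacterial suspension adjusted to 1.5×10^8 CFU/ml. Each 5 mm well received 100 µl of compound, and plates were incubated at 37°C for 24 h. Chloramphenicol (30 mcg) was the positive control and DMSO the negative control. Inhibition zones around wells were measured manually, in triplicate.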

Bacillus cereus [1] = test: Antibacterial activity against Bacillus cereus MTCC 430 after 18 hrs by TTC staining based broth microdilution method; conditions: MTCC 430, 18 h
Method in brief: (§2)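 Broth microdilution in Mueller-Hinton broth. 50 µl of inoculum from a 0.5 McFarland suspension was added to 50 µl of compound, giving final concentrations of 0.024–400 mg/ml in DMSO. Sealed plates were incubated at 37°C for 18 h, then 50 µl of 0.5% TTC was added for 1 h in the dark. MIC was the lowest concentration with no visible growth (well stays clear). Triplicate; mean ± SD.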

Streptococcus pyogenes = test: Antibacterial activity against Streptococcus pyogenes MTCC 1925 assessed as zone of inhibition at 100 uL after 24 hrs by agar well-diffusion method; method in brief: as §1
Bacillus cereus [2] = test: Antibacterial activity against Bacillus cereus MTCC 430 assessed as zone of inhibition at 100 uL after 24 hrs by agar well-diffusion method; method in brief: as §1
Klebsiella pneumoniae [3] = test: Antibacterial activity against Klebsiella pneumoniae MTCC 109 after 18 hrs by TTC staining based broth microdilution method; conditions: MTCC 109, 18 h; method in brief: as §2
Klebsiella pneumoniae [4] = test: Antibacterial activity against Klebsiella pneumoniae MTCC 109 assessed as zone of inhibition at 100 uL after 24 hrs by agar well-diffusion method; method in brief: as §1

Compound `O=C(N[C@H](CO)[C@H](O)c1ccc([N+](=O)[O-])cc1)C(Cl)Cl` [CHLORAMPHENICOL] has an inhibition zone (IZ) (Salmonella enterica) of 17 mm, an inhibition zone (IZ) (Escherichia coli) of 35 mm and an MIC (Bacillus cereus [1]) of 90 µg/mL (≈ 279 µM). For the same compound, the inhibition zone (IZ) (Streptococcus pyogenes) was 36 mm, the inhibition zone (IZ) (Bacillus cereus [2]) was 22 mm and the MIC (Klebsiella pneumoniae [3]) was 90 µg/mL (≈ 279 µM). The inhibition zone (IZ) (Klebsiella pneumoniae [4]) was 33 mm.
